# mIAP block: blocks mouse intestinal alkaline phosphatase | inhibition, % at 10 µM | AID 2806 | 0.2% of 330,000 active | purified mouse IAP, CDP-Star luminescence, 30 min;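 active = inhibition of at least 40% at 10 µM in the primary screen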;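 note: plate controls were DMSO with enzyme for no effect and no enzyme wells for full effect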
# hIAP block: human IAP inhibition; AID 2544; inhibition, % at 10 µM; purified IAP, CDP-Star luminescence, 30 min; P09923; 0.12% of 330,000 active;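 active = inhibition reaching a set limit with compound at 10 µM in the primary screen, cut at about 35% in these data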;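 note: plate controls were DMSO wells with enzyme for no effect and no-enzyme buffer wells for full effect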
# Target sequence (P09923 whole entry, looked up): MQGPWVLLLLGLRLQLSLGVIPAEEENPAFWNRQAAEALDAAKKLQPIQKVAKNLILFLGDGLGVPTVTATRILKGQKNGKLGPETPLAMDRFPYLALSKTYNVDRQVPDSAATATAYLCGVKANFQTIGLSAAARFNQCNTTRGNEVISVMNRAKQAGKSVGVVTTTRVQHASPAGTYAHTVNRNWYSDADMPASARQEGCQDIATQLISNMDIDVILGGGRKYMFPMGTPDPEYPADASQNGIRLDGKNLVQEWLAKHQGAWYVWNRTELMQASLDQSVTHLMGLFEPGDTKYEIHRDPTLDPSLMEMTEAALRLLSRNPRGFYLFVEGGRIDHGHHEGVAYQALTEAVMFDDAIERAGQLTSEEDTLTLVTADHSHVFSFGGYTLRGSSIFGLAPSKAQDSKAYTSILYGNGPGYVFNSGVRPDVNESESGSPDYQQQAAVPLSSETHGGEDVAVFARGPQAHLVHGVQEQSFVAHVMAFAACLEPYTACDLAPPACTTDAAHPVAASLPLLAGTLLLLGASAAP
# bIAP activator: increases bovine intestinal alkaline phosphatase activity; 0.17% of 200,000 active; activation factor at 20 µM; purified bovine IAP, CDP-star luminescence, 30 min; hits give high values; fold of DMSO-control signal, blank-subtracted; AID 1016;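 active = activation factor of 2 or more at 20 µM, a signal rise over negative controls twice the positive control's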
# hIAP activ: human IAP activation | P09923 | purified human IAP, CDP-Star luminescence, 30 min; hits give high values; 1 = vehicle-only enzyme, 0 = enzyme-free background | activation factor at 10 µM | 0.16% of 330,000 active;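 active = activation factor of the enzyme at least 2-fold when tested at 20 µM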
# bIAP inhibitor: intestinal alkaline phosphatase (bovine) inhibition; inhibition, % at 20 µM; purified bovine IAP, CDP-star luminescence, 30 min; 190,000 tested, under 10 active; AID 1019;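 active = over 50% inhibition of intestinal alkaline phosphatase at 20 µM in the single-dose screen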
#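 System: Purified bovine intestinal alkaline phosphatase (IAP) enzyme | Input: IAP diluted 1/65,000,000 in the well | Also added: CDP-star chemiluminescent phosphatase substrate, 30 µM final | Dosing: 20 µM single dose | Times: Enzyme reaction for 30 min at room temperature | Detection: Luminescence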
# mIAP act: mouse IAP activation; muIAP, CDP-Star luminescence, 30 min; hits give high values; 1 = vehicle-only enzyme signal, 0 = enzyme-free wells; activation factor at 10 µM; 0.24% of 330,000 active;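 active = activation factor of at least 2 at 20 µM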
#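 System: mouse IAP enzyme. Reagent: CDP-Star chemiluminescent phosphatase substrate. Benchmarks: DMSO wells, no-enzyme wells. Times: 30 min enzyme-substrate-compound incubation at room temperature. Detection: luminescence from enzymatic CDP-Star hydrolysis. Doses: test compounds delivered from DMSO solution.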
# Numbers without * were called inactive; . = no result shown. The list is not random: actives were taken first. Their share in the collection is about 0.79%.
SMILES,mIAP block,hIAP block,bIAP activator,hIAP activ,bIAP inhibitor,mIAP act
Cc1nn(Cc2ccc(Cl)cc2Cl)c(C)c1NC(=O)NC12CC3CC(CC(C3)C1)C2,-112,12,1.3,0.88,-34,2.1*
CCCCCCCCC(=O)NC(NC(=S)N1CCOCC1)C(Cl)(Cl)Cl (configuration not stated),-236,-73,1,1.7,5,3.4*
O=C(NCCN1C(=O)S/C(=C\c2cccs2)C1=O)[C@H](Cc1ccccc1)N1C(=O)c2ccccc2C1=O,9,14,1,0.86,3,0.91
Cc1cc(=O)oc2cc(NC(=O)C(C)N3C(=O)C4CCCCC4C3=O)ccc12 (configuration not stated),5,6,.,0.94,.,0.95
COC(=O)c1ccc(N2NC(=O)/C(=C/c3cc(OC)c(OC)c(OC)c3)C2=O)cc1,-2,1,.,0.99,.,1
O=C(NC(=S)/C(=C1\CCCCCN1)[N+](=O)[O-])c1ccccc1,11,6,.,0.94,.,0.89
CC(C)CCCCCCNC(=S)Nc1ccc(S(=O)(=O)N2CCOCC2)cc1,-125,6,0.9,0.94,6,2.2*
CC(=O)c1ccc(OCc2ccc(Oc3c(Cl)cccc3[N+](=O)[O-])cc2)cc1,10,-204,0.9,3*,9,0.9
CCc1ccc(C(C(=O)NCc2ccc(OC)cc2)N(CCOC)C(=O)Cc2cccs2)cc1 (configuration not stated),-25,5,1.2,0.95,-19,1.3
COc1ccc(OC)c(C(=O)NC(CC(N)=O)c2ccc(NCc3ccc(F)c(F)c3)c([N+](=O)[O-])c2)c1 (configuration not stated),48*,8,.,0.92,.,0.52
CCCC(=O)OCCNc1cc(SCc2ccco2)c2nonc2c1[N+](=O)[O-],49*,7,0.7,0.93,30,0.51
CC1CC(=O)Nc2ccccc2N1C(=O)CSc1ccc2ccccc2n1 (configuration not stated),-10,-8,.,1.1,.,1.1
O=C(Nc1cccc(Cl)c1)C1C2CCC3C(CCC21)C3(Cl)Cl (configuration not stated),-188,10,0.9,0.9,14,2.9*
O=C(Oc1cc(=O)oc2ccccc12)c1cccnc1Cl,11,15,2.4*,0.85,-143,0.89
COc1ccccc1NC(=O)CSc1nnnn1-c1ccc(F)cc1,-7,-4,.,1,.,1.1
Oc1ccccc1/C=N/Nc1cccc2cccnc12,18,1,2.7*,0.99,-173,0.82
Cc1ccc(NC(=O)c2cc(C)nc3ccccc23)c(C)c1,-2,-1,.,1,.,1
O=C(CSc1ncn[nH]1)N1c2ccccc2Sc2ccccc21,0,-14,.,1.1,.,1
O=C(O)C(Oc1ccc2cc(-c3ccc(Cl)cc3)c(=O)oc2c1)c1ccccc1 (configuration not stated),0,-6,.,1.1,.,1
Cc1cc(C)cc(C(=O)Nc2ccc(N3CCCC3)cc2)c1,4,8,1.2,0.92,-16,0.96
COc1ccc(N2C3=C(CC4=C2CCCC4=O)C(=O)CCC3)cc1,46*,12,0.9,0.88,15,0.54
CC(C)(C)n1nnnc1CN1C2CCC1CC(NC(=O)Nc1ccccc1)C2 (configuration not stated),-2,-8,2.2*,1.1,-121,1
COc1ccc(OC)c(S(=O)(=O)N2CCC(C(=O)Nc3cccc(C(F)(F)F)c3)CC2)c1,-156,-11,1,1.1,0,2.6*
Cc1ccc2[nH]c(=O)c(C(c3nnnn3CCc3ccccc3)N3CCOCC3)cc2c1 (configuration not stated),46*,4,1,0.96,4,0.54
O=C(COC(=O)C1C2CC3OC(=O)C1C3C2)Nc1ccc(Br)cc1 (configuration not stated),-8,8,.,0.93,.,1.1
SMILES,mIAP block,hIAP block,bIAP activator,hIAP activ,bIAP inhibitor,mIAP act
COc1ccc(OCC(O)Cn2c(=N)n(Cc3ccccc3)c3ccccc32)cc1 (configuration not stated),-4,-9,2.8*,1.1,-178,1
CCc1cccc(CC)c1NC(=S)NCc1nc2ccccc2[nH]1,-3,-13,1.3,1.1,-28,1
N#Cc1c(NCCN)nc(NCc2ccccc2)c2c1CCN(Cc1ccccc1)C2,.,.,3*,.,-195,.
CCOc1ccc(CCNC(=O)c2ccc3c(c2)NC(=O)C2CCCN32)cc1OCC (configuration not stated),-103,8,.,0.92,.,2*
CCn1c2ccccc2c2cc(/C=N/n3cn[nH]c3=S)ccc21,12,-13,1,1.1,4,0.88
COC(=O)c1cc(-c2ccccc2)n[nH]1,-2,-3,1,1,5,1
CC(C)(C)OC(=O)CC[C@@H](C(=O)NCCCCCCCCCCC(=O)N1CCN(C(=O)OC(C)(C)C)CC1)n1cc(CCCCCNC(=O)OC(C)(C)C)nn1,-216,0,.,0.99,.,3.2*
Cc1ccc(NC(=O)C(C)OC(=O)COc2cccc(C(F)(F)F)c2)cc1 (configuration not stated),-3,-16,.,1.2,.,1
Cc1nnsc1C(=O)NC1CCCc2c1cnn2-c1ccc(C(C)(C)C)cc1 (configuration not stated),4,9,.,0.91,.,0.96
CN(C)c1nc(NCc2ccccc2)nc(SCC(=O)Nc2ccccc2)n1,-104,3,0.9,0.97,13,2*
COC(=O)c1ccc(NC(=O)Nc2ccc(F)cc2F)cc1,-80,-4,1,1,-5,1.8
O=C(COC(=O)c1ccc(S(=O)(=O)NCc2ccco2)cc1)Nc1ccccc1OC(F)F,10,-6,2.4*,1.1,-136,0.9
CCCCc1nc(C(N)=O)c2[nH]c(=O)n(-c3ccc(OCC)cc3)c2n1,-5,-89,.,1.9,.,1
COc1ccc(CNC(=S)Nc2cccc(Cl)c2)cc1,-172,17,.,0.83,.,2.7*
CCc1cccc(CN2CCC(CNC(=O)Nc3ccc(Cl)cc3)CC2)c1,-259,-43,1.4,1.4,-38,3.6*
COC(=O)c1ccccc1NC(=O)NCCc1ccccc1OC,1,-2,1,1,-3,0.99
O=C(Nc1ccc(F)cc1F)c1cc(-c2ccco2)nc2ccccc12,14,8,.,0.92,.,0.86
O=C(c1cc2ccc([N+](=O)[O-])cc2oc1=O)N1CCOCC1,6,14,1,0.86,2,0.94
COc1ccc(C(=O)Nn2c(C)nc3ccccc3c2=O)cc1[N+](=O)[O-],-2,9,.,0.91,.,1
Cc1nn(C)c(C)c1NC(=O)Nc1ccc(Cl)c(Cl)c1,-114,-10,1,1.1,2,2.1*
COc1ccc(OC)c(NC(=O)CSCc2cnn(-c3ccccc3)c2-n2cccc2)c1,1,-6,0.9,1.1,5,0.99
S=C(NCc1ccccc1)NC1CCCc2ccccc21 (configuration not stated),-157,-4,1,1,-3,2.6*
C=CCOc1ccc(/C=C2\SC(=S)N(NS(=O)(=O)c3ccccc3)C2=O)cc1,10,-4,.,1,.,0.91
COc1cccc(NCc2cc3c(C(C)(C)C)nn(-c4ccccc4)c3[nH]c2=O)c1,-8,-3,3.8*,1,-280,1.1

# High-throughput results: PubChem, Sanford-Burnham Center for Chemical Genomics
